# Experiments:
# Human primary astrocytes [1] = experiment: Ca2+ mobilization assay, agonistic application; type: cell-based; details: for effect on intracellular Ca2+ mobilization as agonist: Fig. 2A, agonistic application
# Summary of the method: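 Human primary astrocytes were plated at 10 000 cells/well in 384-well plates (day 0), switched to FreeStyle 293 expression medium on day 1 for 18 h, then loaded with FLIPR Calcium 4 dye for 1 h […]. Intracellular Ca2+ was monitored kinetically across a concentration series up to 30 µM, and logEC50 was taken from concentration-response curves.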
# Human primary astrocytes [2] = experiment: Ca2+ mobilization assay, functional antagonism; type: cell-based; details: 18 h pretreatment, Fig. 2B,C
# Summary of the method: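 Astrocytes were pretreated overnight (18 h) with 1 or 10 µM test compound, then loaded with calcium dye for 1 h without compound before S1P stimulation, with Ca2+ mobilization recorded. Inhibition was assessed against 10 µM S1P. Mean ± SD, n = 4, pooled from three independent experiments.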
# S1P1 [3] = molecular target: T1, S1P1 (Homo sapiens, UniProt P21453); experiment: compensated interferometric reader; type: binding
# T1 sequence (P21453 whole entry): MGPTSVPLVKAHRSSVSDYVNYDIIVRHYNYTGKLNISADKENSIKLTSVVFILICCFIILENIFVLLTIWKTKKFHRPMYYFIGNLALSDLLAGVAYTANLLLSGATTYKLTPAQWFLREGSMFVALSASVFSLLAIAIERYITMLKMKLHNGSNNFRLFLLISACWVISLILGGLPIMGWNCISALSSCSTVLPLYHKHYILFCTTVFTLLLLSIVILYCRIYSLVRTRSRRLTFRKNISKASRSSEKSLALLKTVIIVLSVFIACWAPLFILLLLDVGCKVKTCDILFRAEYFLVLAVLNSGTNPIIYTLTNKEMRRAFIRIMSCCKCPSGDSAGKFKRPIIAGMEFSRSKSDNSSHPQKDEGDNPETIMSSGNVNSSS
# Summary of the method: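 Nanovesicles were made by sonicating C6 glioblastoma cells overexpressing HA-tagged human S1P1, with vector-transfected C6 cells as control. Vesicles were incubated 1 h with increasing test compound concentrations. Compensated interferometric reader signal was read against a reference of compound without vesicles. Specific binding was taken as S1P1-vesicle signal minus control-vesicle signal.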
# S1P1 [4] = molecular target: T1, S1P1; experiment: S1PR internalization assay, short-term; type: cell-based; details: 1 µM, 1 h, FCM, normalized to vehicle
# Summary of the method: (§1)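 C6 glioblastoma cells stably expressing an HA-tagged human S1P receptor subtype, grown in high-glucose DMEM with 10% FBS and penicillin–streptomycin. Test compound or S1P (1 µM) applied for 1 h. Surface receptor stained with anti-HA (clone 3F10), then PE anti-rat IgG, and read by flow cytometry. Vector-transfected C6 cells served as negative control. Levels normalized to vehicle; n = 4 from two independent experiments.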
# S1P4 = molecular target: T2, S1P4 (Homo sapiens, UniProt O95977); experiment: S1PR internalization assay, short-term; type: cell-based; details: 1 µM, 1 h, FCM, normalized to vehicle
# T2 sequence (O95977 1-384): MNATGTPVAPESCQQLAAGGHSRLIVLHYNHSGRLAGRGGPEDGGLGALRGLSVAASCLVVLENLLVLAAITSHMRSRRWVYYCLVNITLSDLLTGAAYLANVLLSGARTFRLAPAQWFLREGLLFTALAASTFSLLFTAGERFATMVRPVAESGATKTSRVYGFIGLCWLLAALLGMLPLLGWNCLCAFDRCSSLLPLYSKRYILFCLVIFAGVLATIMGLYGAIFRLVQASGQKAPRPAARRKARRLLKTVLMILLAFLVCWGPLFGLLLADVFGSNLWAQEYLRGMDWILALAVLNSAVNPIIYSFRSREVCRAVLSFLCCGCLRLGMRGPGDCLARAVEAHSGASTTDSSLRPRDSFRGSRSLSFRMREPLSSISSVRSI
# Summary of the method: as §1
# S1P1 [5] = molecular target: T1, S1P1; experiment: S1P1 internalization, wash-out experiment in S1P1-C6 cells; type: cell-based; details: 1 µM for 4 h, 18 h compound-free medium, FCM
# S1P2 = S1P2 (Homo sapiens, UniProt O95136); experiment: S1PR internalization assay, short-term; type: cell-based; details: 1 µM, 1 h, FCM, normalized to vehicle
# S1P2, sequence (O95136 whole entry): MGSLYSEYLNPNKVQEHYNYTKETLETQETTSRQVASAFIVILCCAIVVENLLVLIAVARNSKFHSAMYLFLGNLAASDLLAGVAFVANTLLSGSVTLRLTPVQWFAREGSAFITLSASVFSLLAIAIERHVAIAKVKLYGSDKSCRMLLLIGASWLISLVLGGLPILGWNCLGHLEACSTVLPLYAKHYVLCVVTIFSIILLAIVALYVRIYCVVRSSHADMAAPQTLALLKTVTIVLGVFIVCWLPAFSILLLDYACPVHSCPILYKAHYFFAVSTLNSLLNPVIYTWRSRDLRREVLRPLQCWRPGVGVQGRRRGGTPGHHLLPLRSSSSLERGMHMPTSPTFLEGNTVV
# Summary of the method: as §1
# S1P5 = S1P5 (Homo sapiens, UniProt Q9H228); experiment: S1PR internalization assay, short-term; type: cell-based; details: 1 µM, 1 h, FCM, normalized to vehicle
# S1P5, sequence (Q9H228 whole entry): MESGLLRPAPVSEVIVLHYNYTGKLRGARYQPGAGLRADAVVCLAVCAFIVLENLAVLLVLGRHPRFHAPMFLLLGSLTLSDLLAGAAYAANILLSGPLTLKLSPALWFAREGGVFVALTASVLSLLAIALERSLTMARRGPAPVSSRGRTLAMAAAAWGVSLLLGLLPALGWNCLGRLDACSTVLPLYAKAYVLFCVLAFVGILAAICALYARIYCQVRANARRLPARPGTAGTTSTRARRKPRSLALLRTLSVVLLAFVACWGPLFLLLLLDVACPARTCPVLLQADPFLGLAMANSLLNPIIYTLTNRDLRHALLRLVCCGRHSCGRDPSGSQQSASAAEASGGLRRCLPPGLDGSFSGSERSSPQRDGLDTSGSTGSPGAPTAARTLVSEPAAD
# Summary of the method: as §1
# S1P3 = S1P3 (Homo sapiens, UniProt Q99500); experiment: S1PR internalization assay, short-term; type: cell-based; details: 1 µM, 1 h, FCM, normalized to vehicle
# S1P3, sequence (Q99500 whole entry): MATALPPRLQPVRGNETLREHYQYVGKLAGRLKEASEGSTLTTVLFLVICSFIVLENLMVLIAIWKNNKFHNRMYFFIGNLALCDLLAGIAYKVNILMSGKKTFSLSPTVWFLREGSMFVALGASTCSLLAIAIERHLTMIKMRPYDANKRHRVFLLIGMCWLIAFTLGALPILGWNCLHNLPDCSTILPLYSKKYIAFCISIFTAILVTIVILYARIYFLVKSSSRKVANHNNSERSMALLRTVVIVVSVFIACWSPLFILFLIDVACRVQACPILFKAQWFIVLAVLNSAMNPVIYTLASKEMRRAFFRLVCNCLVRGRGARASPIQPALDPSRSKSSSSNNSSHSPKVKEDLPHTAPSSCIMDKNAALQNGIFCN
# Summary of the method: as §1
# MS fatigue = details: OPTIMUM Phase 3 study; cited from earlier work
# Human primary astrocytes [6] = experiment: cAMP AlphaScreen assay, functional antagonism; type: cell-based; details: 10 µM, 18 h pretreatment
# Summary of the method: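 Astrocytes were pretreated 18 h with 10 µM test compound, then resuspended in HBSS with 0.5 mM IBMX, 5 mM HEPES and 0.1% BSA at 5000 cells/well. Cells were stimulated with S1P plus 10 µM forskolin for 30 min at room temperature. cAMP was read by AlphaScreen after 1 h dark incubation with donor beads in lysis buffer. Data were baseline-corrected, normalized to S1P response and fitted with three-parameter curves. Mean ± SD, n = 3–4.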
# [7] = tested on: cuprizone‐induced demyelination; experiment: cuprizone-induced demyelination, preventative paradigm; type: in vivo, C57BL/6J mice; details: 30 mg/kg b.i.d. oral during 5 weeks 0.2% cuprizone
# Summary of the method: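 Male C57BL/6J mice (8 weeks old) received 0.2% cuprizone diet for 5 weeks with concurrent oral test compound, 30 mg/kg suspension in 0.25% methylcellulose/0.05% polysorbate 80, twice daily 8 h apart. Brains were perfusion-fixed in 10% NBF and cryoprotected, then cut into 30 µm coronal sections. Sections were stained with Black Gold II and immunostained for Olig2 and Iba1. Signal was quantified in a constant ROI in the midline corpus callosum or cingulum.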
# S1P1 [8] = details: cited from earlier work
# Human primary astrocytes [9] = experiment: cAMP AlphaScreen assay, Gαi-coupled agonist mode; type: cell-based; details: Fig. 2D, 10 µM FSK
# Summary of the method: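 Primary human astrocytes suspended in HBSS with 0.5 mM IBMX, 5 mM HEPES and 0.1% BSA, 5000 cells/well. Compound added with 10 µM forskolin (final), 30 min at room temperature. Lysis buffer (pH 7.4) carried biotin-cAMP/donor beads, then 1 h dark. AlphaScreen read: excitation 680 nm, emission 570 nm. Baseline-corrected, normalized to S1P, three-parameter curve fit. Mean ± SD, n = 3–5 over three experiments.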
# Human primary astrocytes [10] = experiment: Single-cell RNA-seq of cytokine-stimulated astrocytes; type: cell-based; details: 1 µM; for number of DEGs, cytokines + ponesimod vs cytokines: total
# Summary of the method: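 Primary human astrocytes (500 000 cells per 6 cm dish) received a cytokine mix (TNF-α, IFN-γ, IL-17, IL-1β, IL-6; 25 ng/ml each) ± 1 µM test compound for 24 or 48 h. 10x Chromium 3′ v3 capture targeted 10 000 cells, with NovaSeq sequencing and GRCh38 alignment. Data were normalized by regularized negative binomial regression and SNN-clustered. MAST DEGs: FDR p < .05, log2FC > 1.1. A fibroblast/pericyte cluster was excluded.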
# [11] = tested on: cuprizone‐induced demyelination; experiment: cuprizone model, therapeutic paradigm; type: in vivo, C57BL/6J mice; details: 30 mg/kg
# [12] = molecular target: S1P1‐EGFP fusion construct (Homo sapiens, UniProt P21453); experiment: S1P1-EGFP internalization imaging in human primary astrocytes; type: cell-based; details: 1 µM, 1 h
# S1P1‐EGFP fusion construct, sequence (P21453 whole entry, the tested form may be a part): as the sequence (P21453 whole entry) above
structure (smiles),measurement,setting,value
CCc1cc(/C(C)=N/OCc2ccc(C3CCCCC3)c(C(F)(F)F)c2)ccc1CN1CC(C(=O)O)C1 [Siponimod],effect on intracellular Ca2+ mobilization as agonist,Human primary astrocytes [1],"none of the S1PR modulators (ponesimod, siponimod, ozanimod, or fingolimod‐P) affected intracellular Ca^2+ mobilization"
same,inhibition of S1P-induced Ca2+ mobilization (functional antagonism),Human primary astrocytes [2],minor
same,Kd,S1P1 [3],0.8 ± 0.97 nM
"CCCCCCCCCCCCC/C=C/[C@@H](O)[C@@H](N)COP(=O)(O)O [S1P, Sphingosine 1‐phosphate]",cell surface expression of S1P1,S1P1 [4],significantly reduced cell surface expression
same,cell surface expression of S1P4,S1P4,relatively less responsive
same,cell surface expression of S1P1 after wash-out,S1P1 [5],recycled to the cell surface
same,cell surface expression of S1P2,S1P2,significantly reduced cell surface expression
same,cell surface expression of S1P5,S1P5,significantly reduced cell surface expression
same,EC50,"Human primary astrocytes [1]; Homo sapiens, Astrocyte, read-out: logEC50, intracellular Ca2+ response (converted)",93.1 nM
same,cell surface expression of S1P3,S1P3,significantly reduced cell surface expression
CCC/N=C1\S/C(=C\c2ccc(OC[C@H](O)CO)c(Cl)c2)C(=O)N1c1ccccc1C [Ponesimod],cell surface expression of S1P1,S1P1 [4],only reduced the cell surface expression of S1P1
same,"MS fatigue, secondary endpoint",MS fatigue,achieved a novel secondary endpoint of reduced MS fatigue
same,cell surface expression of S1P4,S1P4,remained unchanged
same,effect on S1P-induced cAMP inhibition (functional antagonism),Human primary astrocytes [6],effectively blocked S1P‐induced cAMP inhibition
same,GFAP+ astrocytes in the CC,[7],increased in the CC
same,GFAP+ astrocytes in the cingulum,[7],tended to decrease in the cingulum
same,Iba1+ microglia in the cingulum,[7],significantly decreased
same,demyelination in the cingulum (black gold II staining),[7],protected mice from demyelination in the cingulum
same,number of Olig2+ oligodendrocytes in CC and cingulum,[7],increased
same,selectivity for S1P1 as compared to other S1PRs,S1P1 [8],> 10 fold
same,cell surface expression of S1P1 after wash-out,S1P1 [5],reduced cell surface expression of S1P1 for a sustained period of time
same,effect on inhibiting cAMP production as agonists,Human primary astrocytes [9],Neither ponesimod nor fingolimod‐P showed any effect
same,common DEGs: upregulated by cytokines and downregulated by ponesimod,Human primary astrocytes [10]; 24 and 48 h,2432 DEGs
same,"number of downregulated DEGs, cytokines + ponesimod vs cytokines",Human primary astrocytes [10]; 24 h,4031
same,"number of upregulated DEGs, cytokines + ponesimod vs cytokines",Human primary astrocytes [10]; 24 h,34
same,"number of DEGs, cytokines + ponesimod vs cytokines",Human primary astrocytes [10]; 24 h,4065 DEGs
same,"number of downregulated DEGs, cytokines + ponesimod vs cytokines",Human primary astrocytes [10]; 48 h,822
same,"number of upregulated DEGs, cytokines + ponesimod vs cytokines",Human primary astrocytes [10]; 48 h,130
same,"cellular distribution on UMAP, ponesimod alone","Human primary astrocytes [10]; 48 h, no cytokines",highly overlapping cellular distribution as compared to controls
same,"number of DEGs, cytokines + ponesimod vs cytokines",Human primary astrocytes [10]; 48 h,952 DEGs
same,"expression of S1PR1, S1PR2 and S1PR3",Human primary astrocytes [10]; cytokine-enhanced expression,suppressed
same,FOS expression,Human primary astrocytes [10]; cytokine-stimulated astrocytes,significantly inhibited FOS expression
same,metallothionein (MT) gene expression in Cluster 8,Human primary astrocytes [10]; cytokine-stimulated astrocytes,significantly downregulated
same,"proliferating astrocyte clusters (Clusters 6, 9, and 12)",Human primary astrocytes [10]; cytokine-stimulated astrocytes,blocked decreases in proliferating astrocyte clusters
same,cellular fractions of reactive astrocyte clusters,"Human primary astrocytes [10]; cytokine-stimulated astrocytes, Clusters 3, 8, 10, 11, 15","selectively decreased the cellular fractions of Clusters 8, 10, and 15"
same,cell surface expression of S1P2,S1P2,remained unchanged
same,cell surface expression of S1P5,S1P5,remained unchanged
same,remyelination after cuprizone diet cessation,[11]; prolonged treatment (3 weeks),significantly enhanced remyelination in the cingulum
same,remyelination after cuprizone diet cessation,[11]; short-term treatment (1 week),did not show any beneficial effects
same,Ca2+ signal at highest concentration,"Human primary astrocytes [1]; 30 µM, Figure S1",induced a Ca^2+ signal only at the highest concentration
same,effect on intracellular Ca2+ mobilization as agonist,Human primary astrocytes [1],"none of the S1PR modulators (ponesimod, siponimod, ozanimod, or fingolimod‐P) affected intracellular Ca^2+ mobilization"
same,cell surface expression of S1P3,S1P3,remained unchanged
same,S1P1 internalization (S1P1-EGFP imaging),[12],rapid S1P1 internalization
same,inhibition of S1P-induced Ca2+ mobilization (functional antagonism),Human primary astrocytes [2],blocked S1P‐induced Ca^2+ mobilization in a concentration‐dependent manner
same,Kd,S1P1 [3],2.09 ± 0.27 nM
"CCCCCCCCc1ccc(CC[C@](N)(CO)COP(=O)(O)O)cc1 [Fingolimod-P, fingolimod phosphate]",effect on S1P-induced cAMP inhibition (functional antagonism),Human primary astrocytes [6],right shift of cAMP‐inhibitory curves
same,effect on inhibiting cAMP production as agonists,Human primary astrocytes [9],Neither ponesimod nor fingolimod‐P showed any effect
same,effect on intracellular Ca2+ mobilization as agonist,Human primary astrocytes [1],"none of the S1PR modulators (ponesimod, siponimod, ozanimod, or fingolimod‐P) affected intracellular Ca^2+ mobilization"
same,inhibition of S1P-induced Ca2+ mobilization (functional antagonism),Human primary astrocytes [2],minor
CC(C)Oc1ccc(-c2nc(-c3cccc4c3CC[C@@H]4NCCO)no2)cc1C#N [Ozanimod],effect on intracellular Ca2+ mobilization as agonist,Human primary astrocytes [1],"none of the S1PR modulators (ponesimod, siponimod, ozanimod, or fingolimod‐P) affected intracellular Ca^2+ mobilization"
same,inhibition of S1P-induced Ca2+ mobilization (functional antagonism),Human primary astrocytes [2],blocked S1P‐induced Ca^2+ mobilization in a concentration‐dependent manner
